# CSN deneddyl inh = inhibitors of human CSN-mediated cullin deneddylation; Q92905; 0.38% of 360,000 active; inhibition, % at 12.5 µM; Purified CSN, SCF-Nedd8-OG deneddylation, fluorescence polarization;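 active = pattern-corrected inhibition above about 35%, with an unprinted fluorescence ratio check between 0.5 and 1.5, limit read from the data, passing the limit was not always enough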;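 note: 0% = enzyme with substrate and 100% = substrate without enzyme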
# Target sequence (Q92905 whole entry, looked up, one chain of several): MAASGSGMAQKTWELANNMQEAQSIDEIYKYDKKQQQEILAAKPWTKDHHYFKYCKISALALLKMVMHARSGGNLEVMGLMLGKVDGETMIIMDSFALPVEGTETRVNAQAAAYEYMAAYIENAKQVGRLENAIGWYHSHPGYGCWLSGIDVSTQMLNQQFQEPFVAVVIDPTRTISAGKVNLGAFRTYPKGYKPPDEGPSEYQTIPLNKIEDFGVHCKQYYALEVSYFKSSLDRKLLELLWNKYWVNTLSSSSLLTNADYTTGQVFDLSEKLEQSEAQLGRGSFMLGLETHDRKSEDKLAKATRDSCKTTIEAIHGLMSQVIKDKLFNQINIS
#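 Material: human Csn5 produced in HEK293T cells; Input: enzyme 0.24 nM; Reagent: SCFSkp2-Nedd8OG substrate at 10 nM final; Dosing: 12.5 µM compound; Incubation: 90 min reaction at room temperature; Detection: fluorescence polarization of the substrate; Evaluation: % inhibition of substrate cleavage by Csn5; Control set: substrate-only high control, full reaction low control.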
# TPT1 inhibitor = inhibitors of Candida albicans tRNA 2'-phosphotransferase TPT1; recombinant caTPT1, FP RNA substrate dephosphorylation; inhibition, % at 5 µM; 0.81% of 300,000 active;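 active = inhibition above the mean of all tested compounds plus 3 SD, set per screening campaign, cut at about 24% in these data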;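 note: plate controls were DMSO alone for no effect and ferristatin control at 100 nM for full effect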
# Rpn11 inh = inhibitors of human proteasome Rpn11 | O00487 | human 26S proteasome, Ub4-pepOG fluorescence polarization; 20S core pre-blocked with epoxomicin | inhibition, % at 20 µM | 0.59% of 360,000 active | AID 588493;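 active = inhibition at 20 µM, scaled to each plate's controls, above about 33%, limit read from the data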
# Target sequence (O00487 whole entry, looked up): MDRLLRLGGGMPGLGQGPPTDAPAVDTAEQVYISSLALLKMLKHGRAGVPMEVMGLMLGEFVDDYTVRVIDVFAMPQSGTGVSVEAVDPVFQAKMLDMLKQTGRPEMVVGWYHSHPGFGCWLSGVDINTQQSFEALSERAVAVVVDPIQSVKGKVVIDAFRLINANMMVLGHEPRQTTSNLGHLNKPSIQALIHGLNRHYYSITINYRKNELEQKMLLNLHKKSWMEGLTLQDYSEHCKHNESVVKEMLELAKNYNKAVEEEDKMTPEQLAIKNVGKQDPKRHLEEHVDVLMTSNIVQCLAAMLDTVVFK
# HNF4A DNA FP = change in binding of human HNF4 alpha to DNA. activity change, % at 10 µM. 0.3% of 360,000 active. AID 1224865. HNF4a-FITC DNA binding, fluorescence polarization, 1 h; in the data active = activity change above about 30%, passing the limit was not always enough
# Rpn11 inh conf = confirmation of human proteasome Rpn11 inhibitors; purified human 26S proteasome, Ub4-pepOG fluorescence polarization; proteasome pretreated with epoxomicin; inhibition, % at 20 µM; 29% of 1,900 active; shares compounds with Rpn11 inh
# MMP-2 counter = blocks human MMP-2, flagging nonselective RPN11 hits | shares compounds with Rpn11 inh | recombinant MMP-2, FRET peptide cleavage fluorescence | inhibition, % at 20 µM | 4% of 1,900 active | AID 602330;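 note: human MMP-2 activated beforehand with APMA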
# Thrombin inh = blocks bovine thrombin, flagging nonselective RPN11 hits; shares compounds with Rpn11 inh; bovine thrombin cleavage of Ub4-pepOG, fluorescence polarization; inhibition, % at 20 µM; 13% of 1,900 active; AID 602333;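 active = mean inhibition at least 40% at 20 µM, or signal 3 deviations below plate average, so some actives read negative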;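 note: plate controls were thrombin with DMSO for no effect and buffer wells lacking thrombin for full effect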
# * marks the source's active call; other numbers are inactive results; . = not tested or not shown; + = active, no number. An excerpt weighted towards active compounds, which were near 1.5% of everything screened. Cut-off read from the data, not from the text of the source, unless noted: active = inhibition above about 40%; inactive = the rest.
SMILES,CSN deneddyl inh,TPT1 inhibitor,Rpn11 inh,HNF4A DNA FP,Rpn11 inh conf,MMP-2 counter,Thrombin inh
COc1ccc(Br)cc1C(=O)Nc1cccc(-c2nnc(-c3ccco3)o2)c1,115*,0,121*,49*,32,-40,2
Cc1cccc(C)c1NS(=O)(=O)c1ccc(-c2cnc(C3CC3)o2)cc1,-1,-4,2,0,.,.,.
COc1ccc(NC(=O)CN2C(=O)NC(C)(c3ccccc3)C2=O)c(OC)c1 (centres undefined),2,1,3,3,.,.,.
O=C(Nc1ccc(Cl)cc1)N(CCCN1CCOCC1)Cc1cccs1,3,3,-2,-3,.,.,.
CCOC(=O)c1c(NC(=O)c2cc(-c3ccc(O)cc3)on2)sc(C(C)=O)c1C,10,2,171*,154*,-14,-32,-6
CCC(CO)Oc1cc(NCc2ccc(C(F)(F)F)cc2)c2ncn(C(C)C)c2c1 (centres undefined),5,.,4,5,.,.,.
NCCCC[C@@H]1NC(=O)c2cc([N+](=O)[O-])cc(I)c2SC[C@@H](C(N)=O)NC(=O)[C@H](Cc2ccc(O)cc2)NC1=O,7,0,44*,-4,11,-4,-44
CN1/C(=C\C=N\NC(=O)c2ccc(O)cc2)C(C)(C)c2ccccc21,33,-13,72*,38*,38,-31,7
CC(=O)N=c1c(C#N)cc2c(=O)n3ccccc3nc2n1Cc1ccccc1,30,4,56*,15,-22,-37,-18
Cc1ccc(-c2nn(-c3cccc(F)c3)cc2CNCc2cccnc2)o1,4,7,48*,22,24,-13,21
Cc1c(NC(=O)c2cccc(NC(=O)Cc3ccc(F)cc3)c2)c(=O)n(-c2ccccc2)n1C,-3,.,-2,2,.,.,.
COc1cccc(NC(=O)c2ccccc2N2C(=O)C3C4C=CC(C5CC45)C3C2=O)c1 (centres undefined),0,2,-1,0,.,.,.
CCc1nc2c(OCC(=O)N3CCOCC3)cccn2c1N(C=O)Cc1ccccc1,-2,.,6,5,.,.,.
CC1=CN2C(=N)/C(=C/c3ccc(Sc4ccc(C)cc4)o3)C(=O)N=C2S1,-6,17,48*,7,34,-15,12
CCn1cc(C(=O)O)c(=O)c2cnc(N3CCN(C(=S)NC(=O)c4ccc(OC)cc4)CC3)nc21,3,-2,-1,-2,.,.,.
C#CCn1c(=NC(=O)c2cc(-c3cccs3)nc3ccccc23)sc2cc(S(N)(=O)=O)ccc21,7,2,70*,7,23,-14,9
CN(C)S(=O)(=O)c1cccc(NC(=O)c2cc3c(=O)n4ccccc4nc3s2)c1,0,-2,85*,7,0,9,-2
O=C(NCCCN1CCCCCC1)c1ccc(CS(=O)(=O)Cc2ccccc2F)o1,97*,.,73*,128,75*,-436,3
CCOc1ccc(CCN2C(=O)C(=O)N([C@@H](Cc3ccccc3)CN3CCC[C@H]3CN3C(=O)C(=O)NC[C@@H]3Cc3ccccc3)C[C@@H]2Cc2ccccc2)cc1,2,.,.,-3,.,.,.
COC(=O)C[C@@H]1CC[C@@H](NC(=O)Nc2cc(F)ccc2F)[C@@H](CO)O1,3,.,.,0,.,.,.
COc1ccc(COC(=O)c2ccc(S(=O)(=O)N3CCCCC3)cc2)cc1OC,2,.,-1,2,.,.,.
COc1cc(-c2cc(-c3ccc(F)cc3)nc(N)c2C#N)ccc1O,-8,-1,97*,83*,0,-12,-7
Cc1cc(C)c2c(=O)[nH]c(=O)n(Cc3ccccc3)c2n1,27,12,80*,5,95*,30,50*
O=C1C=C(Nc2ccc(Cl)cc2)CC(c2ccc(Cl)cc2)C1 (centres undefined),2,2,-11,1,.,.,.
CCN(CC(=O)Nc1ccc(NC(C)=O)cc1)C(=O)c1cccc(S(=O)(=O)N2CCCC2)c1,-6,0,-2,5,.,.,.
SMILES,CSN deneddyl inh,TPT1 inhibitor,Rpn11 inh,HNF4A DNA FP,Rpn11 inh conf,MMP-2 counter,Thrombin inh
CC(Oc1ccc(Br)cc1)C(=O)NCCCN1CCCC1=O (centres undefined),-7,.,-1,4,.,.,.
O=C(Nc1c[nH]c(=O)[nH]c1=O)c1ccc2c(c1)C(=O)N(c1cccc([N+](=O)[O-])c1)C2=O,6,.,57*,-35,4,-22,1
CCOc1ccc(/C=C2/SC(=S)N(CCC(=O)Nc3ccc(C(=O)O)cc3)C2=O)cc1,24,-6,79*,-2,-10,-2,2
CSc1nc2nccc(-c3ccc(Cl)cc3)n2n1,12,3,83*,-7,36,66*,-10
CCOC(=O)C(CC)c1cc2n(c(=O)c1C#N)CCC21OCCO1 (centres undefined),-1,.,-2,4,.,.,.
C=C1CCC2[C@](C)(CO[C@@H]3O[C@H](CO)[C@@H](O)[C@H](O)[C@H]3O)CCC[C@@]2(C)[C@@H]1CCC1=CCOC1=O (some centres undefined),6,1,-1,1,.,.,.
Cc1cc(C(=O)N/N=C/c2ccc(-c3cccc(Cl)c3Cl)o2)n[nH]1,-3,1,59*,13,22,-34,-13
Cc1c2cc(O)c(=O)cc-2oc2cc(O)c(O)cc12,-75,-25,-211,-84,.,.,.
Cc1cc(C)cc(C(=O)NC(CC(N)=O)c2ccc(N3CCN(C)CC3)c([N+](=O)[O-])c2)c1 (centres undefined),-8,-7,-3,3,.,.,.
CC(=O)Oc1oc(-c2ccccc2)nc1C=Nc1ccc(N(C)C)cc1,6,8,19,0,.,.,.
CCCn1c(SCc2nc3sc(C)c(C)c3c(=O)[nH]2)nc2ccccc2c1=O,10,3,41*,20,30,4,20
CCOC(=O)c1sc(N)c(C#N)c1CSc1nc2ccc(C)cc2[nH]1,5,11,8,5,.,.,.
C[C@H]1CN([C@@H](C)CO)C(=O)c2cccc(NC(=O)Nc3ccc(C(F)(F)F)cc3)c2O[C@@H]1CN(C)S(=O)(=O)c1ccc(Cl)cc1,-2,.,-2,4,.,.,.
O=C(NCc1ccc(F)cc1F)[C@@H]1CCCN1C(=O)[C@@H]1CCCN1C(=O)c1cccs1,-2,.,.,-4,.,.,.
COC(=O)c1c(-c2cccnc2)csc1NC(=O)c1ccc2c(c1)OCO2,10,21,52*,14,52*,-20,21
Cn1c(N/N=C/c2ccccc2)nc2sc3c(c2c1=O)CCC3,-2,2,53*,28,-8,7,-7
CCNC(=O)C1CCCN(C(=O)c2ccccc2)CC1 (centres undefined),-7,.,1,2,.,.,.
CN1/C(=C\C=O)C(C)(C)c2ccccc21,-1,0,22,7,.,.,.
COc1cc(/C=C2\COC/C(=C\c3ccc(O)c(OC)c3)C2=O)ccc1O,9,6,15,0,.,.,.
CC(C)(C)NC(=O)CSc1ncnc2c1cnn2-c1ccccc1,1,0,-6,1,.,.,.
Cn1c(=O)oc2cc(S(=O)(=O)NCC3CCCO3)ccc21 (centres undefined),15,-3,76*,11,22,-4,20
Cc1ccc(Nc2nc(-c3ccc(C)cc3)c(CC(=O)O)s2)cc1,65*,9,76*,16,33,10,20

# Assay outcomes from PubChem.
